ChEMBL document CHEMBL1275451, “In vitro susceptibilities of invasive isolates of Candida species: rapid increase in rates of fluconazole susceptible-dose dependent Candida glabrata isolates” (2008)
Converted amounts (≈) assume the structure as drawn. *1 amine or outer side, *2 acyl side, *3 side chain or, on linkers, in order; H or OH if unused. Where a SMILES comes first, the peptide text is derived from it. Bridges are numbered along the chain shown (N, C = ends). [ ]: non-standard residue; d: D form. The star is where a group is joined. hTyr(3S-OH,4S-OH,3'-OSO3H) = N[C@H](C(=O)O)[C@H](O)[C@@H](O)c1ccc(O)c(OS(=O)(=O)O)c1; Orn(4R-OH,5R-OH) = O=C([C@H](C[C@@H](O)[C@@H](O)N[*:3])N[*:1])[*:2]; Pro(3S-OH,4S-Me) = C[C@H]1CN[C@H](C(=O)O)[C@H]1O; X1 = CCCCCOc1ccc(-c2cc(-c3ccc(C(=O)*)cc3)no2)cc1; Gln(3R-OH) = NC(=O)C[C@@H](O)[C@H](N)C(=O)O; Hyp = O=C(O)[C@@H]1C[C@@H](O)CN1

Assays:
Assay type in all cases: functional
[1] = system: Meyerozyma guilliermondii; test: Antifungal activity against Candida guilliermondii after 48 hrs by CLSI method
[2] = system: Candida albicans; test: Antifungal activity against Candida albicans assessed as susceptible isolates after 48 hrs by CLSI method
Outline: (§1)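 Broth microdilution MICs were run on invasive clinical Candida isolates under CLSI M27-A2, with incubation at 35°C for 48 h before reading. Control strains were C. parapsilosis ATCC 22019 and C. krusei ATCC 6258. MICs were interpreted under the same guideline to place isolates as susceptible, susceptible-dose dependent or resistant, reported as percentage of isolates per category, with MIC range, MIC50 and MIC90.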

[3] = system: Meyerozyma guilliermondii; test: Antifungal activity against Candida guilliermondii assessed as susceptible dose-dependent isolates after 48 hrs by CLSI method; outline: as §1
[4] = system: Candida albicans; test: Antifungal activity against Candida albicans assessed as susceptible dose-dependent isolates after 48 hrs by CLSI method; outline: as §1
[5] = system: Nakaseomyces glabratus; test: Antifungal activity against Candida glabrata assessed as susceptible dose-dependent isolates after 48 hrs by CLSI method; outline: as §1
[6] = system: Candida tropicalis; test: Antifungal activity against Candida tropicalis assessed as susceptible isolates after 48 hrs by CLSI method; outline: as §1
[7] = system: Meyerozyma guilliermondii; test: Antifungal activity against Candida guilliermondii assessed as susceptible isolates after 48 hrs by CLSI method; outline: as §1
[8] = system: Pichia kudriavzevii; test: Antifungal activity against Candida krusei after 48 hrs by CLSI method
Outline: as §1, with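 “reading.” for “reading. Control strains were C. parapsilosis ATCC 22019 and C. krusei ATCC 6258.”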

[9] = system: Clavispora lusitaniae; test: Antifungal activity against Candida lusitaniae assessed as susceptible isolates after 48 hrs by CLSI method; outline: as §1
[10] = system: Candida parapsilosis; test: Antifungal activity against Candida parapsilosis assessed as susceptible isolates after 48 hrs by CLSI method; outline: as §1
[11] = system: Pichia kudriavzevii; test: Antifungal activity against Candida krusei assessed as resistant isolates after 48 hrs by CLSI method; outline: as §1
[12] = system: Candida parapsilosis; test: Antifungal activity against Candida parapsilosis assessed as resistant isolates after 48 hrs by CLSI method; outline: as §1
[13] = system: Candida albicans; test: Antifungal activity against Candida albicans after 48 hrs by CLSI method
[14] = system: Candida tropicalis; test: Antifungal activity against Candida tropicalis after 48 hrs by CLSI method; outline: as §1
[15] = system: Candida parapsilosis; test: Antifungal activity against Candida parapsilosis after 48 hrs by CLSI method; conditions: Lodderomyces parapsilosis; outline: as §1
[16] = system: Candida tropicalis; test: Antifungal activity against Candida tropicalis assessed as susceptible dose-dependent isolates after 48 hrs by CLSI method; outline: as §1
[17] = system: Clavispora lusitaniae; test: Antifungal activity against Candida lusitaniae assessed as susceptible dose-dependent isolates after 48 hrs by CLSI method; outline: as §1
[18] = system: Pichia kudriavzevii; test: Antifungal activity against Candida krusei assessed as susceptible isolates after 48 hrs by CLSI method; outline: as §1
[19] = system: Nakaseomyces glabratus; test: Antifungal activity against Candida glabrata after 48 hrs by CLSI method
[20] = system: Candida parapsilosis; test: Antifungal activity against Candida parapsilosis assessed as susceptible dose-dependent isolates after 48 hrs by CLSI method; outline: as §1
[21] = system: Candida albicans; test: Antifungal activity against Candida albicans assessed as resistant isolates after 48 hrs by CLSI method; outline: as §1
[22] = system: Candida tropicalis; test: Antifungal activity against Candida tropicalis assessed as resistant isolates after 48 hrs by CLSI method; outline: as §1
[23] = system: Clavispora lusitaniae; test: Antifungal activity against Candida lusitaniae after 48 hrs by CLSI method
[24] = system: Pichia kudriavzevii; test: Antifungal activity against Candida krusei assessed as susceptible dose-dependent isolates after 48 hrs by CLSI method; outline: as §1
[25] = system: Nakaseomyces glabratus; test: Antifungal activity against Candida glabrata assessed as susceptible isolates after 48 hrs by CLSI method; outline: as §1
[26] = system: Nakaseomyces glabratus; test: Antifungal activity against Candida glabrata assessed as resistant isolates after 48 hrs by CLSI method; outline: as §1
[27] = system: Meyerozyma guilliermondii; test: Antifungal activity against Candida guilliermondii assessed as resistant isolates after 48 hrs by CLSI method; outline: as §1
[28] = system: Clavispora lusitaniae; test: Antifungal activity against Candida lusitaniae assessed as resistant isolates after 48 hrs by CLSI method; outline: as §1

Structure (SMILES) | MIC50 [1] | MIC90 [1] | Activity [2] | Activity [3] | Activity [4] | Activity [5] | Activity [6] | MIC50 [8] | MIC90 [8] | MIC50 [13] | MIC90 [13] | MIC50 [14] | MIC90 [14] | MIC50 [15] | MIC90 [15] | MIC50 [19] | MIC90 [19] | MIC50 [23] | MIC90 [23] | MIC [13] | further results
CCC(C)n1ncn(-c2ccc(N3CCN(c4ccc(OCC5COC(Cn6cncn6)(c6ccc(Cl)cc6Cl)O5)cc4)CC3)cc2)c1=O (stereo not drawn) [ITRACONAZOLE] | 0.5 µg/mL (≈ 0.709 µM) | 0.5 µg/mL (≈ 0.709 µM) | 98% | 88% | 2% | 37% | 65% | 0.5 µg/mL (≈ 0.709 µM) | 0.5 µg/mL (≈ 0.709 µM) | 0.03 µg/mL (≈ 0.0425 µM) | 0.03 µg/mL (≈ 0.0425 µM) | 0.12 µg/mL (≈ 0.17 µM) | 0.25 µg/mL (≈ 0.354 µM) | 0.06 µg/mL (≈ 0.085 µM) | 0.25 µg/mL (≈ 0.354 µM) | 1 µg/mL (≈ 1.42 µM) | 1 µg/mL (≈ 1.42 µM) | 0.06 µg/mL (≈ 0.085 µM) | 0.06 µg/mL (≈ 0.085 µM) | – | Activity [7]: 6%; Activity [9]: 100%; Activity [10]: 78%; Activity [11]: 10%; Activity [12]: 0%; Activity [16]: 35%; Activity [17]: 0%; Activity [18]: 0%; Activity [20]: 22%; Activity [21]: 0%; Activity [22]: 0%; Activity [24]: 90%; Activity [25]: 0%; Activity [26]: 63%
CCCCCOc1ccc(-c2cc(-c3ccc(C(=O)N[C@H]4C[C@@H](O)[C@@H](O)NC(=O)[C@@H]5[C@@H](O)[C@@H](C)CN5C(=O)[C@H]([C@H](O)CC(N)=O)NC(=O)[C@H]([C@H](O)[C@@H](O)c5ccc(O)c(OS(=O)(=O)O)c5)NC(=O)[C@@H]5C[C@@H](O)CN5C(=O)[C@H]([C@@H](C)O)NC4=O)cc3)no2)cc1 [MICAFUNGIN] (X1-[Orn(4R-OH,5R-OH)]T[Hyp][hTyr(3S-OH,4S-OH,3'-OSO3H)][Gln(3R-OH)][Pro(3S-OH,4S-Me)]; lactam 1-C) | 1 µg/mL (≈ 0.787 µM) | 1 µg/mL (≈ 0.787 µM) | – | – | – | – | – | 0.25 µg/mL (≈ 0.197 µM) | 0.5 µg/mL (≈ 0.394 µM) | 0.007 µg/mL (≈ 0.00551 µM) | 0.015 µg/mL (≈ 0.0118 µM) | 0.06 µg/mL (≈ 0.0472 µM) | 0.12 µg/mL (≈ 0.0945 µM) | 2 µg/mL (≈ 1.57 µM) | 2 µg/mL (≈ 1.57 µM) | 0.06 µg/mL (≈ 0.0472 µM) | 0.06 µg/mL (≈ 0.0472 µM) | 0.25 µg/mL (≈ 0.197 µM) | 0.25 µg/mL (≈ 0.197 µM) | 0.007 µg/mL (≈ 0.00551 µM) | MIC [8]: 0.25 µg/mL (≈ 0.197 µM); MIC [14]: 0.06 µg/mL (≈ 0.0472 µM)
CC[C@@H]([C@H](C)O)n1ncn(-c2ccc(N3CCN(c4ccc(OC[C@@H]5CO[C@@](Cn6cncn6)(c6ccc(F)cc6F)C5)cc4)CC3)cc2)c1=O [POSACONAZOLE] | 0.12 µg/mL (≈ 0.171 µM) | 0.25 µg/mL (≈ 0.357 µM) | – | – | – | – | – | 0.25 µg/mL (≈ 0.357 µM) | 0.25 µg/mL (≈ 0.357 µM) | 0.015 µg/mL (≈ 0.0214 µM) | 0.03 µg/mL (≈ 0.0428 µM) | 0.06 µg/mL (≈ 0.0856 µM) | 0.25 µg/mL (≈ 0.357 µM) | 0.03 µg/mL (≈ 0.0428 µM) | 0.06 µg/mL (≈ 0.0856 µM) | 0.5 µg/mL (≈ 0.713 µM) | 0.5 µg/mL (≈ 0.713 µM) | 0.03 µg/mL (≈ 0.0428 µM) | 0.03 µg/mL (≈ 0.0428 µM) | 0.015 µg/mL (≈ 0.0214 µM) | MIC [15]: 0.03 µg/mL (≈ 0.0428 µM)
C[C@@H](c1ncncc1F)[C@](O)(Cn1cncn1)c1ccc(F)cc1F [VORICONAZOLE] | 0.06 µg/mL (≈ 0.172 µM) | 0.12 µg/mL (≈ 0.344 µM) | 100% | 3% | 0% | 2% | 100% | 0.5 µg/mL (≈ 1.43 µM) | 0.5 µg/mL (≈ 1.43 µM) | 0.015 µg/mL (≈ 0.0429 µM) | 0.03 µg/mL (≈ 0.0859 µM) | 0.12 µg/mL (≈ 0.344 µM) | 0.12 µg/mL (≈ 0.344 µM) | 0.03 µg/mL (≈ 0.0859 µM) | 0.06 µg/mL (≈ 0.172 µM) | 0.5 µg/mL (≈ 1.43 µM) | 1 µg/mL (≈ 2.86 µM) | 0.015 µg/mL (≈ 0.0429 µM) | 0.015 µg/mL (≈ 0.0429 µM) | 0.015 µg/mL (≈ 0.0429 µM) | Activity [27]: 0%; Activity [7]: 97%; Activity [9]: 100%; Activity [10]: 100%; Activity [11]: 3%; Activity [12]: 0%; Activity [16]: 0%; Activity [17]: 0%; Activity [18]: 95%; Activity [20]: 0%; Activity [21]: 0%; Activity [22]: 0%; MIC [23]: 0.015 µg/mL (≈ 0.0429 µM); Activity [24]: 3%; Activity [25]: 94%; Activity [28]: 0%; Activity [26]: 4%
